{"source": "ChEMBL document CHEMBL1147008", "about": "“Design, synthesis, and biological activities of madindoline analogues” (2006)"}
{"system": "7TDI", "assay": "Inhibition of IL6-dependent growth of 7TDI cells at 10 uM relative to madindoline A", "type": "functional, Mus musculus", "outline": "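IL-6-dependent 7TDI cell line; growth inhibition measured with each analogue present at 10 μM. Values expressed against the natural compound.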"}
{"smiles": "CCCCC1=C(C)C(=O)[C@@](C)(CN2c3ccccc3[C@]3(OC(=O)c4ccccc4)CCO[C@H]23)C1=O", "Activity": 2.6}
{"smiles": "CCCCC1=C(C)C(=O)[C@@](C)(CN2c3ccccc3[C@@]3(O)CCO[C@@H]23)C1=O", "Activity": 0}
{"smiles": "CCCCCCCCCC(=O)O[C@@]12CCO[C@@H]1N(C[C@]1(C)C(=O)C(C)=C(CCCC)C1=O)c1ccccc12", "Activity": 0}
{"smiles": "CCCCCC(=O)O[C@@]12CCO[C@@H]1N(C[C@]1(C)C(=O)C(C)=C(CCCC)C1=O)c1ccccc12", "Activity": 2.6}
{"smiles": "CCCCC1=C(C)C(=O)[C@@](C)(CN2c3ccccc3[C@]3(O)CCO[C@H]23)C1=O", "Activity": 1}
{"smiles": "CCCCC1=C(C)C(=O)[C@@](C)(CN2c3ccc(I)cc3[C@]3(O)CCO[C@H]23)C1=O", "Activity": 2.8}
{"smiles": "CC1=C(C)C(=O)CC1=O", "Activity": 0}
{"smiles": "CCCCCCCCCC1=C(C)C(=O)[C@](C)(CN2c3ccccc3[C@]3(O)CCO[C@H]23)C1=O", "Activity": 3.9}
{"smiles": "CC1=C(C)C(=O)C(C)(CN2c3ccccc3[C@]3(O)CCO[C@H]23)C1=O", "Activity": 0}
{"smiles": "CCCCC1=C(C)C(=O)[C@@](C)(CN2c3ccccc3[C@]3(OC(C)=O)CCO[C@H]23)C1=O", "Activity": 1.2}
{"smiles": "CCCCCCCC1=C(C)C(=O)[C@](C)(CN2c3ccccc3[C@]3(O)CCO[C@H]23)C1=O", "Activity": 3.2}
{"smiles": "CCCCC1=C(C)C(=O)[C@@](C)(Cn2cc(CCO)c3ccccc32)C1=O", "Activity": 0.9}
{"smiles": "CCCCCCCCCCCCCCCCCCCCCC1=C(C)C(=O)[C@](C)(CN2c3ccccc3[C@]3(O)CCO[C@H]23)C1=O", "Activity": 0}
{"smiles": "CCCCCCCCCCCC1=C(C)C(=O)[C@](C)(CN2c3ccccc3[C@]3(O)CCO[C@H]23)C1=O", "Activity": 3.4}
{"smiles": "CCC1=C(C)C(=O)[C@](C)(CN2c3ccccc3[C@]3(O)CCO[C@H]23)C1=O", "Activity": 0}
{"smiles": "CCCCC1=C(C)C(=O)[C@@](C)(CN2c3ccc(Br)cc3[C@]3(O)CCO[C@H]23)C1=O", "Activity": 2.8}
{"smiles": "CCCCC1=C(C)C(=O)[C@@](C)(CN2c3ccc(Cl)cc3[C@]3(O)CCO[C@H]23)C1=O", "Activity": 0.8}
{"smiles": "O[C@@]12CCO[C@@H]1Nc1ccccc12", "Activity": 0}
{"smiles": "CC1=C(Cc2ccccc2)C(=O)[C@@](C)(CN2c3ccccc3[C@]3(O)CCO[C@H]23)C1=O", "Activity": 0.9}
